Measured values from ChEMBL document CHEMBL1121543, “Synthesis of selenium-75 labeled tertiary diamines: new brain imaging agents” (J Med Chem, 1980).

Columns and labels:
Rattus norvegicus [1] = assay: Organ distribution in rat blood 2 hr after intravenous injection; assay type: ADME, organism-based; conditions: in vivo
Outline: (§1)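 Male Sprague-Dawley rats (220-300 g) given 0.2 mL Se-75 labeled compound (0.5-2.0 μCi) iv via femoral vein under light ether anesthesia; killed under ether by heart removal at set times; organs excised and counted in a well counter. Percent dose per organ from comparison with diluted aliquots of injected dose; blood and muscle totals assume 7% and 40% of body weight. Average of two or three rats, with range.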

Rattus norvegicus [2] = assay: Organ distribution in rat liver 2 hr after intravenous injection; assay type: ADME, organism-based; conditions: in vivo; outline: as §1
Rattus norvegicus [3] = assay: Organ distribution in rat liver 30 minutes after intravenous injection; assay type: ADME, organism-based; conditions: in vivo, 0.5 h; outline: as §1
Rattus norvegicus [4] = assay: Organ distribution in rat blood 2 minutes after intravenous injection; assay type: ADME, organism-based; conditions: in vivo; outline: as §1
Rattus norvegicus [5] = assay: Organ distribution in rat brain 30 minutes after intravenous injection; assay type: ADME, organism-based; conditions: in vivo, 0.5 h; outline: as §1
Rattus norvegicus [6] = assay: Organ distribution in rat muscle 2 minutes after intravenous injection; assay type: ADME, organism-based, Muscle tissue; conditions: in vivo; outline: as §1
Rattus norvegicus [7] = assay: Organ distribution in rat lung 2 minutes after intravenous injection; assay type: ADME, organism-based; conditions: in vivo; outline: as §1
Rattus norvegicus [8] = assay: Organ distribution in rat kidney 2 minutes after intravenous injection; assay type: ADME, organism-based; conditions: in vivo; outline: as §1
Rattus norvegicus [9] = assay: Organ distribution in rat muscle 30 minutes after intravenous injection; assay type: ADME, organism-based, Muscle tissue; conditions: in vivo, 0.5 h; outline: as §1
Rattus norvegicus [10] = assay: Organ distribution in rat brain 2 hr after intravenous injection; assay type: ADME, organism-based; conditions: in vivo; outline: as §1
Rattus norvegicus [11] = assay: Organ distribution in rat kidney 2 hr after intravenous injection; assay type: ADME, organism-based; conditions: in vivo; outline: as §1
Rattus norvegicus [12] = assay: Organ distribution in rat lung 2 hr after intravenous injection; assay type: ADME, organism-based; conditions: in vivo; outline: as §1
Rattus norvegicus [13] = assay: Organ distribution in rat lung 30 minutes after intravenous injection; assay type: ADME, organism-based; conditions: in vivo, 0.5 h; outline: as §1
Rattus norvegicus [14] = assay: Organ distribution in rat heart 2 minutes after intravenous injection; assay type: ADME, organism-based; conditions: in vivo; outline: as §1
Rattus norvegicus [15] = assay: Organ distribution in rat blood 30 minutes after intravenous injection; assay type: ADME, organism-based; conditions: in vivo, 0.5 h; outline: as §1
Rattus norvegicus [16] = assay: Organ distribution in rat heart 2 hr after intravenous injection; assay type: ADME, organism-based; conditions: in vivo; outline: as §1
Rattus norvegicus [17] = assay: Organ distribution in rat liver 2 minutes after intravenous injection; assay type: ADME, organism-based; conditions: in vivo; outline: as §1
Rattus norvegicus [18] = assay: Organ distribution in rat muscle 2 hr after intravenous injection; assay type: ADME, organism-based, Muscle tissue; conditions: in vivo; outline: as §1
Rattus norvegicus [19] = assay: Organ distribution in rat brain 2 minutes after intravenous injection; assay type: ADME, organism-based; conditions: in vivo; outline: as §1
Rattus norvegicus [20] = assay: Organ distribution in rat kidney 30 minutes after intravenous injection; assay type: ADME, organism-based; conditions: in vivo, 0.5 h; outline: as §1
Rattus norvegicus [21] = assay: Organ distribution in rat heart 30 minutes after intravenous injection; assay type: ADME, organism-based; conditions: in vivo, 0.5 h; outline: as §1
Rattus norvegicus [22] = assay: Organ distribution in rat blood 30 min after intravenous injection; assay type: ADME, organism-based; conditions: in vivo, 0.5 h; outline: as §1

`C1CCN(CC[Se]CCN2CCCCC2)CC1` showed a Dose/organ (Rattus norvegicus [1]) of 0.65%, a Dose/organ (Rattus norvegicus [2]) of 15.9% and a Dose/organ (Rattus norvegicus [3]) of 14.3%. The Dose/organ (Rattus norvegicus [4]) was 4.58%, the Dose/organ (Rattus norvegicus [5]) was 1.49% and the Dose/organ (Rattus norvegicus [6]) was 7.39%. For the same compound, the Dose/organ (Rattus norvegicus [7]) was 20%, the Dose/organ (Rattus norvegicus [8]) was 7.14% and the Dose/organ (Rattus norvegicus [9]) was 13.4%. It also gave a Dose/organ (Rattus norvegicus [10]) of 1.63%, a Dose/organ (Rattus norvegicus [11]) of 2.89% and a Dose/organ (Rattus norvegicus [12]) of 0.85%. For the same compound, the Dose/organ (Rattus norvegicus [13]) was 2.83%, the Dose/organ (Rattus norvegicus [14]) was 3.04% and the Dose/organ (Rattus norvegicus [15]) was 0.87%. For the same compound, the Dose/organ (Rattus norvegicus [16]) was 0.19%, the Dose/organ (Rattus norvegicus [17]) was 12% and the Dose/organ (Rattus norvegicus [18]) was 12%. The Dose/organ (Rattus norvegicus [19]) was 1.09%, the Dose/organ (Rattus norvegicus [20]) was 9.21% and the Dose/organ (Rattus norvegicus [21]) was 0.89%.
Compound `C1CN(CC[Se]CCN2CCOCC2)CCO1` has a Dose/organ (Rattus norvegicus [1]) of 2.46%, a Dose/organ (Rattus norvegicus [2]) of 21.7% and a Dose/organ (Rattus norvegicus [3]) of 23.2%. For the same compound, the Dose/organ (Rattus norvegicus [4]) was 3.13%, the Dose/organ (Rattus norvegicus [5]) was 1.53% and the Dose/organ (Rattus norvegicus [6]) was 10.5%. For the same compound, the Dose/organ (Rattus norvegicus [7]) was 2.77%, the Dose/organ (Rattus norvegicus [8]) was 9.89% and the Dose/organ (Rattus norvegicus [9]) was 14.4%. It also gave a Dose/organ (Rattus norvegicus [10]) of 0.56%, a Dose/organ (Rattus norvegicus [11]) of 3.42% and a Dose/organ (Rattus norvegicus [12]) of 0.94%. It also gave a Dose/organ (Rattus norvegicus [13]) of 1.79%, a Dose/organ (Rattus norvegicus [14]) of 0.45% and a Dose/organ (Rattus norvegicus [15]) of 2.82%. The Dose/organ (Rattus norvegicus [16]) was 0.18%, the Dose/organ (Rattus norvegicus [17]) was 18.3% and the Dose/organ (Rattus norvegicus [18]) was 17.7%. The Dose/organ (Rattus norvegicus [19]) was 3.19%, the Dose/organ (Rattus norvegicus [20]) was 4.03% and the Dose/organ (Rattus norvegicus [21]) was 0.22%.
`CC(C)N(CC[Se]CCN(C(C)C)C(C)C)C(C)C` gave a Dose/organ (Rattus norvegicus [1]) of 1.04%, a Dose/organ (Rattus norvegicus [2]) of 13.1% and a Dose/organ (Rattus norvegicus [3]) of 16%. The Dose/organ (Rattus norvegicus [4]) was 2.96%, the Dose/organ (Rattus norvegicus [5]) was 0.33% and the Dose/organ (Rattus norvegicus [6]) was 9.88%. The Dose/organ (Rattus norvegicus [7]) was 11.2%, the Dose/organ (Rattus norvegicus [8]) was 11.4% and the Dose/organ (Rattus norvegicus [9]) was 14.2%. It also gave a Dose/organ (Rattus norvegicus [10]) of 0.35%, a Dose/organ (Rattus norvegicus [11]) of 2.28% and a Dose/organ (Rattus norvegicus [12]) of 1.11%. The Dose/organ (Rattus norvegicus [13]) was 3.44%, the Dose/organ (Rattus norvegicus [14]) was 2.35% and the Dose/organ (Rattus norvegicus [15]) was 1.17%. For the same compound, the Dose/organ (Rattus norvegicus [16]) was 0.3%, the Dose/organ (Rattus norvegicus [17]) was 11.9% and the Dose/organ (Rattus norvegicus [18]) was 15%. For the same compound, the Dose/organ (Rattus norvegicus [19]) was 0.25%, the Dose/organ (Rattus norvegicus [20]) was 6.19% and the Dose/organ (Rattus norvegicus [21]) was 0.55%.
Work on `CN(C)CC[Se]CCN(C)C` yielded a Dose/organ (Rattus norvegicus [1]) of 0.53%, a Dose/organ (Rattus norvegicus [2]) of 12.2% and a Dose/organ (Rattus norvegicus [3]) of 15.1%. The Dose/organ (Rattus norvegicus [4]) was 2.82%, the Dose/organ (Rattus norvegicus [22]) was 0.74% and the Dose/organ (Rattus norvegicus [5]) was 0.49%. It also gave a Dose/organ (Rattus norvegicus [6]) of 14.1%, a Dose/organ (Rattus norvegicus [7]) of 11.36% and a Dose/organ (Rattus norvegicus [8]) of 9.46%. It also gave a Dose/organ (Rattus norvegicus [9]) of 11.8%, a Dose/organ (Rattus norvegicus [10]) of 0.71% and a Dose/organ (Rattus norvegicus [11]) of 3.92%. The Dose/organ (Rattus norvegicus [12]) was 4.74%, the Dose/organ (Rattus norvegicus [13]) was 5.77% and the Dose/organ (Rattus norvegicus [14]) was 2.21%. It also gave a Dose/organ (Rattus norvegicus [16]) of 0.54%, a Dose/organ (Rattus norvegicus [17]) of 12.82% and a Dose/organ (Rattus norvegicus [18]) of 15.2%. It also gave a Dose/organ (Rattus norvegicus [19]) of 0.49%, a Dose/organ (Rattus norvegicus [20]) of 5.6% and a Dose/organ (Rattus norvegicus [21]) of 0.81%.
Work on `C[N+](C)(C)CC[Se]CC[N+](C)(C)C` yielded a Dose/organ (Rattus norvegicus [1]) of 0.36%, a Dose/organ (Rattus norvegicus [2]) of 3.04% and a Dose/organ (Rattus norvegicus [3]) of 5.74%. It also gave a Dose/organ (Rattus norvegicus [5]) of 0.06%, a Dose/organ (Rattus norvegicus [9]) of 9.52% and a Dose/organ (Rattus norvegicus [10]) of 0.06%. It also gave a Dose/organ (Rattus norvegicus [11]) of 2.75%, a Dose/organ (Rattus norvegicus [12]) of 0.2% and a Dose/organ (Rattus norvegicus [13]) of 0.63%. It also gave a Dose/organ (Rattus norvegicus [15]) of 5.16%, a Dose/organ (Rattus norvegicus [16]) of 0.05% and a Dose/organ (Rattus norvegicus [18]) of 5.48%. It also gave a Dose/organ (Rattus norvegicus [20]) of 6.01% and a Dose/organ (Rattus norvegicus [21]) of 0.15%.
